Active and inactive are the calls of the source. Rule as the data show it, unless noted: active = inhibition above about 30%; inactive = the rest.
Experiments:
[1] = reducers of endogenous Her2 protein level, primary screen, SKBR3 breast tumor cells, AlphaScreen, ATP viability (AID 461;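 active = Her2 level under about 52% in both replicate screens, with viability over 70% of control, limit read from the data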;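 as to Her2 level: lower value means less Her2 protein in the cells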;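 as to viability: percent of carrier control wells set as 100% viability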); conditions: 18-24 h, measured here: SKBR3 viability, ATP luminescence, at 10 µM
[2] = target: Receptor tyrosine-protein kinase erbB-2 (Homo sapiens) (UniProt P04626); assay: as above; conditions: 18-24 h, at 10 µM, stronger effect = lower value
[3] = SK-BR-3 cell growth inhibitors, pilot screen, 24 h, human (AID 572;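 active = viability at or below 10% of carrier control in both of two separate runs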;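 also: compound exposure lasted between 18 and 24 h rather than exactly 24 h; 100% = carrier-treated control wells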); conditions: SK-BR-3 viability, CellTiter-Glo luminescence, at 10 µM, stronger effect = lower value
[4] = HUVEC growth inhibition – cell-based, human, primary screen (AID 575;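 active = viability at or below 30% in both replicate assays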;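 also: 100% = median of untreated cell wells with 0.1% DMSO on each plate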); conditions: HUVEC proliferation, CellTiter-Glo luminescence, 72 h; at 10 µM; stronger effect = lower value
Method in brief: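 Test system: primary human umbilical vein endothelial cells; medium: endothelial basal medium with 2% FBS plus growth supplements; dosing: 10 µM compound only; times: 72 h treatment at 37 °C; signal: CTG luminescence; read-out: % viability relative to median vehicle-well signal on each plate; control set: vehicle and MePR control wells; plate: 384-well, collagen-coated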

[5] = growth inhibitors of H69AR lung tumor, primary screen, human, duplicate replicates (AID 580;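 active = viability at or under a set limit in both replicates, limit being median viability minus 3 SD, cut at about 48% in these data, passing the limit was not always enough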;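 also: 100% = mean luminescence of untreated wells and 0% = no signal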); conditions: H69AR lung tumor cells viability, ATP luminescence, 72 h; at 10 µM; stronger effect = lower value
[6] = reversal of MRP1-mediated doxorubicin resistance, pilot screen, H69AR cells, doxorubicin co-treatment (AID 601;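 active = viability loss from added drug above about 55%, and viability with drug at most 40%, in both replicates, limit read from the data, passing the limit was not always enough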); conditions: CellTiter-Glo, 72 h, at 10 µM; for differential viability (reversal): stronger effect = higher value
[7] = 384-well plate pilot, post-Golgi transport modulator project, inhibition of yeast transport mutant growth (AID 636; in the data active = inhibition above about 31%); conditions: absorbance 615 nm, about 18 h, stronger effect = higher value
[8] = growth suppression of yeast trafficking mutant, preliminary HTS, modulators of trafficking downstream of Golgi apparatus project, 1536-format plate, OD 615 nm (AID 637); conditions: yeast transport mutant growth, absorbance 615 nm, 18 h; stronger effect = higher value
[9] = H69AR cells + 2 uM doxorubicin, measured here: viability with 2 uM doxorubicin, stronger effect = lower value
[10] = H69AR cells, compound alone cytotoxicity

Receptor tyrosine-protein kinase erbB-2 (Homo sapiens), sequence (P04626 whole entry, looked up): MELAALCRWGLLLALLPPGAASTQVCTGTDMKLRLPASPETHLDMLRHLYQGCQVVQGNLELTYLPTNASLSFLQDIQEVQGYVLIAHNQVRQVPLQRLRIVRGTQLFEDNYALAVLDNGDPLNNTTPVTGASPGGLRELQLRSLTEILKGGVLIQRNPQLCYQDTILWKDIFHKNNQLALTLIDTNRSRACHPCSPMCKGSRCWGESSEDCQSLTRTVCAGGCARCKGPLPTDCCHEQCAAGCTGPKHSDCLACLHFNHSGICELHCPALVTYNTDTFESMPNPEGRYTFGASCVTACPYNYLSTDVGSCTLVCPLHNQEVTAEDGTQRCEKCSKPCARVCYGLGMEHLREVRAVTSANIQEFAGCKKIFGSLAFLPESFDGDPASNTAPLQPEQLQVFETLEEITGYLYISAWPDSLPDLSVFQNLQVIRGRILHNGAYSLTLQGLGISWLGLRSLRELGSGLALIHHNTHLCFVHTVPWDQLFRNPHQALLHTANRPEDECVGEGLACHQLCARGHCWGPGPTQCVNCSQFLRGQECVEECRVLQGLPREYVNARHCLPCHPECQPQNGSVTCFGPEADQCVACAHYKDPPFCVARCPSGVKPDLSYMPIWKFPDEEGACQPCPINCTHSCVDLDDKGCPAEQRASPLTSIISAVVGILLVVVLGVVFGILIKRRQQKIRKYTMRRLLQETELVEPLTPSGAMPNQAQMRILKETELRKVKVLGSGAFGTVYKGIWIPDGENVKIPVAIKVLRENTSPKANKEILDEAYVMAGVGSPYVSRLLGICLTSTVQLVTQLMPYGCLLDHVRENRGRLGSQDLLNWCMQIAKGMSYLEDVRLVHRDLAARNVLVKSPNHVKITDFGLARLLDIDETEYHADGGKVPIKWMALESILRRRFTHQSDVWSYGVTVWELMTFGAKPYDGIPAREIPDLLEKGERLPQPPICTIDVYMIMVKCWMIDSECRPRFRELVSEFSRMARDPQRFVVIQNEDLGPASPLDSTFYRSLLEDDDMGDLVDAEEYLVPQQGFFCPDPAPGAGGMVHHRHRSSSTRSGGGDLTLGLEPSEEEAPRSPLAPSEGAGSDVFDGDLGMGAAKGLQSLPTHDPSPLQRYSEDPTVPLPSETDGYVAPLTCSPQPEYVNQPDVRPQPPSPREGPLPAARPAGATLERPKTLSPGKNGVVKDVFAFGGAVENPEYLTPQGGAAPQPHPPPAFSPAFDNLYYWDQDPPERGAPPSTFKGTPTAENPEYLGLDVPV

Row | Compound | viability [1] [%] | Her2 level [2] | viability [3] | viability [4] | viability [5] | differential viability (reversal) ([6]; H69AR cells + 2 uM doxorubicin) | viability [6, 9] [%] | viability [6, 10] [%] | inhibition [7] | inhibition [8]
1 | COc1ncnc2c1N=C1CC(C)(C)CC(N)=C1S2 | 92.5 | 86% (inactive) | 92.5% (inactive) | 99% (inactive) | 87.5% (inactive) | 4.68% (inactive) | 82.8 | 87.5 | -5.07% (inactive) | -2.3% (inactive)
2 | O=C(CCC(=O)OCCCC(F)(F)C(F)(F)F)NC1CCCCC1 | 123 | 112% (inactive) | 123% (inactive) | 112% (inactive) | 95.3% (inactive) | 3.4% (inactive) | 91.9 | 95.3 | -5.47% (inactive) | -3.23% (inactive)
3 | COc1ccc(-c2cc(C(=O)Nc3ccc(C)cc3)no2)cc1 | 121 | 114% (inactive) | 121% (inactive) | 109% (inactive) | 99.1% (inactive) | 9.35% (inactive) | 89.7 | 99.1 | -3.11% (inactive) | 41% (active)
4 | O=c1sc(Nc2ccccc2)nc2ccsc12 | 96.5 | 47% (active) | 96.5% (inactive) | 60.4% (inactive) | 75.9% (inactive) | -2.11% (inactive) | 78 | 75.9 | -8.16% (inactive) | -3% (inactive)
5 | O=C(CSc1nnc2ccccn12)NCCN1C(=O)CSC1=O | 134 | 85.5% (inactive) | 134% (inactive) | 92.5% (inactive) | 105% (inactive) | 11.8% (inactive) | 93.6 | 105 | -3.64% (inactive) | -0.32% (inactive)
6 | CC(C)CCNC(=O)NC(=O)CSc1nnc(COc2ccccc2Cl)o1 | 99 | 80.5% (inactive) | 99% (inactive) | 81% (inactive) | 93% (inactive) | 5.9% (inactive) | 87.1 | 93 | -2.24% (inactive) | -5.87% (inactive)
7 | CCOC(=O)c1c(C)c(C(=O)NCC2CCCO2)c(C)n1C (stereo not given) | 100 | 82.5% (inactive) | 100% (inactive) | 83.5% (inactive) | 92.2% (inactive) | 11.9% (inactive) | 80.3 | 92.2 | -1.71% (inactive) | 1.59% (inactive)
8 | CCOC(=O)C1CCN(S(=O)(=O)c2cc(Cl)c(C)cc2OC)CC1 | 90 | 92.5% (inactive) | 90% (inactive) | 105% (inactive) | 85.2% (inactive) | -9.44% (inactive) | 94.6 | 85.2 | -2.5% (inactive) | -3.39% (inactive)
9 | CCOC(=O)c1c(C)[nH]c(C(=O)CSc2nc3ccccc3o2)c1C | 85.5 | 85% (inactive) | 85.5% (inactive) | 88.6% (inactive) | 73.3% (inactive) | -18.9% (inactive) | 92.2 | 73.3 | -1.15% (inactive) | -5.17% (inactive)
10 | O=S(=O)(Nc1ccn(-c2ccccc2)n1)c1ccc(Br)cc1 | 89 | 86.5% (inactive) | 89% (inactive) | 85.7% (inactive) | 87.5% (inactive) | -6.15% (inactive) | 93.7 | 87.5 | -3.77% (inactive) | 0.16% (inactive)
11 | O=C(c1ccccc1)c1ccncc1 | 100 | 76.5% (inactive) | 100% (inactive) | 100% (inactive) | 92.4% (inactive) | -3.62% (inactive) | 96 | 92.4 | -6.05% (inactive) | 5.33% (inactive)
12 | CC(=O)O[C@H]1CSC[C@H]1NC(=O)c1ccccc1 | 98.5 | 97% (inactive) | 98.5% (inactive) | 101% (inactive) | 99.8% (inactive) | 11% (inactive) | 88.8 | 99.8 | -2.13% (inactive) | -1.77% (inactive)
13 | Cc1cnc(C(=O)Nc2ccc(N3CCOCC3)cc2)cn1 | 95 | 87% (inactive) | 95% (inactive) | 116% (inactive) | 100% (inactive) | 11.7% (inactive) | 88.5 | 100 | -1.32% (inactive) | -1.45% (inactive)
14 | O=C(O)CCCC(=O)NCCc1ccncc1 | 98 | 89% (inactive) | 98% (inactive) | 97% (inactive) | 107% (inactive) | 7.97% (inactive) | 98.5 | 107 | -1.84% (inactive) | -1.27% (inactive)
15 | O=C(CCN1C(=O)COc2ccccc21)NCCCN1CCN(c2ccccc2F)CC1 | 105 | 118% (inactive) | 105% (inactive) | 90.6% (inactive) | 84.6% (inactive) | 5.56% (inactive) | 79 | 84.6 | -3.64% (inactive) | -2.5% (inactive)
16 | O=C(OCC(=O)N1CCCC1)c1ccccc1OCc1ccccc1 | 96 | 79.5% (inactive) | 96% (inactive) | 73.2% (inactive) | 99.4% (inactive) | 11.1% (inactive) | 88.3 | 99.4 | -7.7% (inactive) | 1.31% (inactive)
